STAT3 activator: activators of IL-6 induced STAT3 signaling | activation (% of control), % at 5.6 µM | 0.91% of 190,000 active | U3A cells, IL-6 STAT3-luciferase reporter, luminescence; 100% = signal with IL-6 EC80 alone;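 active = activation above the screen-wide mean of compound activation plus 3 SD, cut at about 130% in these data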;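 note: 0% = background luminescence of wells with medium and substrate only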
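system = STAT3-luciferase reporter U3A cells | reagent = IL-6 stimulus at 33 ng/mL final | timing = 1 h compound pre-exposure, 6 h IL-6 stimulation, 37 °C | measured by = luminescence | evaluation = % activation versus median of IL-6-stimulated wells | control set = IL-6-only wells as 100% reference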
NF-kB expr up: raises NF-kB expression in human neuronal cells; NF-kB reporter expression; active compounds read high; fold change at 12.5 µM; AID 1239; 1.6% of 190,000 active; in the data active = fold change above about 3.3
STAT3 blocker: inhibitors of IL-6 induced STAT3 signaling | U3A cells, IL-6 STAT3-luciferase reporter, luminescence; host cell line lacks STAT1 | inhibition, % at 5.5 µM | 0.89% of 190,000 active;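 active = inhibition above the mean inhibition across all screened compounds plus 3 SD, cut at about 44% in these data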;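 note: 0% = DMSO only wells and 100% = 100 µM nifuroxazide control wells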
APP 5'UTR act: activates APP 5'UTR luciferase reporter; activation, % at 2 µM; 1% of 190,000 active; AID 1276; SH-SY5Y APP 5'UTR luciferase reporter, luminescence; zero percent = DMSO vehicle wells;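 active = activation above a set limit, based on mean plus 3 SD of controls, cut at about 140% in these data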
STAT1 activator: increases IFN-gamma driven STAT1 reporter signal; NIH 3T3 STAT1-luciferase reporter, luminescence; 100% = IFN-gamma alone, no compound; activation (% of control), % at 5.5 µM; 2.6% of 200,000 active; AID 932;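 active = activation above the screen-wide mean activation plus 3 SD, cut at about 130% in these data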;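 note: raw ratio to IFN-gamma control signal so 100% means no change and 0% no light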
STAT1 inh: inhibitors of IFN-gamma induced STAT1 signaling; NIH 3T3 STAT1-luciferase reporter, luminescence; inhibition, % at 5.5 µM; 0.35% of 200,000 active;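 active = inhibition above a set limit, the mean inhibition across all tested compounds plus 3 SD, cut at about 34% in these data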;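 note: 0% = IFN-gamma with DMSO and 100% = IFN-gamma with 300 µM nifuroxazide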
Starred values were filed as active, the others as inactive; · = not tested or not shown. A selection: hits, their analogues and other compounds. The true share with any hit is near 4.9%.

SMILES | STAT3 activator | NF-kB expr up | STAT3 blocker | APP 5'UTR act | STAT1 activator | STAT1 inh
O=C(NCc1ccco1)c1cc(-c2ccc(F)cc2)on1 | 103 | 2.8 | 0 | 45 | 142* | -46
N/C(=N/OC(=O)c1ccccc1Cl)c1nonc1N | 92 | 4.9* | 13 | 19 | 110 | -11
Cc1[nH]n(-c2ccc(Cl)cc2)c(=O)c1C(=O)c1ccccc1 | 102 | 1.2 | 0 | 11 | 118 | -21
CN(C)c1ccc(N=C/C=C2\N(C)c3ccccc3C2(C)C)cc1 | 101 | 1 | 1 | 143* | 125 | -28
COc1ccc(C(=O)CSc2ccc(-c3ccccc3)nn2)cc1 | 96 | 1.3 | 0 | 8 | 100 | 0
Cc1ccccc1-n1nc(C)c(N=O)c1N | 94 | 1.3 | 15 | 14 | 103 | -3
COc1cc(CO)ccc1OCC(=O)Nc1ccc(Br)cc1 | 133* | 1.8 | -34 | 33 | 113 | -18
COc1ccc(OCc2cccc(C(=O)Nc3cc(C)on3)c2)cc1 | 44 | 2.7 | 69* | 66 | 53 | 58*
COc1ccc(/C=C/c2ccncc2)cc1 | 87 | 1.9 | 19 | 49 | 144* | -48
COc1ccc(Oc2ccc(/C=C/C(=O)c3ccc(O)cc3)cc2[N+](=O)[O-])cc1 | 114 | 5* | -12 | -25 | 101 | -1
CCn1ccc(C(=O)Nc2ccccc2SC)n1 | 111 | 1.5 | 1 | 37 | 140* | -45
CCCCc1ccc(-c2ccc(Br)cc2O)nc1 | 82 | 5.5* | 26 | 29 | 140* | -43
COCCCNS(=O)(=O)c1ccc2c(c1)CCN2C(C)=O | 100 | 0.98 | 0 | -6 | 98 | -4
Fc1cccc(Cl)c1Cc1noc(/C=C/c2ccccc2)n1 | 99 | 1.6 | 12 | 48 | 121 | -23
NNC(=O)CCN1CCN(C(c2ccccc2)c2ccccc2)CC1 | 99 | 1.1 | 9 | 5 | 104 | -5
COc1ccc(N2C(=O)CCC(C(=O)Nc3cccc(C)n3)C2c2ccc(OC)c(OC)c2)cc1 (configuration not stated) | 97 | 0.92 | 7 | 4 | 104 | -3
O=c1oc(-c2ccccc2)nc2sc3c(c12)CCCC3 | 110 | 6.1* | -12 | 48 | 136* | -39
Cc1nn(-c2ccccc2)c(N2CCCC2)c1/C=N/NC(=S)Nc1ccccc1F | 95 | 0.4 | 2 | 94 | 129* | -32
O=C(NCc1ccco1)c1cccs1 | 112 | 1.3 | -12 | 24 | 98 | 2
C=CCOC(=O)/C(=C\c1cccc2ccccc12)NC(=O)c1ccccc1 | 111 | 2 | -8 | 18 | 136* | -40
CCn1cc(CN2CCN(CCc3ccccc3)C(CCO)C2)c(C)n1 (configuration not stated) | 97 | 0.82 | 5 | 17 | 108 | -10
CCc1ccc2oc(-c3ccc(OC)cc3)cc(=Nc3cccc(C(=O)O)c3)c2c1 | 79 | 7.2* | 27 | 204* | 88 | 11
O=C(Oc1c(CN2CCOCC2)cc(Cl)c2cccnc12)c1ccccc1Cl | 96 | 1.7 | 5 | -53 | 99 | 2
CSc1ccc(-c2nnn(Cc3ccccn3)n2)cc1 | 112 | 2.9 | -9 | 69 | 140* | -43
S=c1[nH]nc(Cc2sc(-c3ccccc3)nc2-c2ccccc2)o1 | 98 | 1.2 | 8 | -6 | 106 | -7
SMILES | STAT3 activator | NF-kB expr up | STAT3 blocker | APP 5'UTR act | STAT1 activator | STAT1 inh
COc1cccc(-c2nnc(SCN3C(=O)c4ccccc4C3=O)n2C)c1 | 101 | 2.2 | -3 | -8 | 100 | 0
Cc1ccc(Nc2nnc(SCC(=O)NC3CCCc4ccccc43)s2)cc1 (configuration not stated) | 108 | 0.98 | -14 | 8 | 104 | -5
O=C(Nc1nc2ccc(Cl)cc2s1)C1CCCO1 (configuration not stated) | 90 | 4.6* | 16 | 102 | 144* | -48
Cc1ccc(C(=O)N2CCN(S(C)(=O)=O)C2)cc1 | 105 | 1.1 | 3 | -4 | 98 | 3
CC(=O)c1ccc(NC(=S)N2CCCC(CO)C2)cc1 (configuration not stated) | 91 | 2.4 | 15 | 25 | 114 | -15
COCc1cc(C)[nH]c(=O)c1C(=O)NC12CC3CC(CC(C3)C1)C2 | 98 | 1.1 | 8 | -12 | 106 | -7
CCc1c(C)nc(SCC(=O)c2cccs2)c(C#N)c1C | 149* | 2.7 | -50 | 30 | 136* | -40
Cc1ccc(OCC(=O)O/N=C(\N)c2cccnc2)cc1 | 95 | 1.6 | 13 | 39 | 117 | -18
Cc1ccc(C(=O)c2c[nH]c(C(=O)NCc3cccnc3)c2)cc1 | 96 | 1.1 | 9 | 7 | 94 | 7
O/N=C1\CC/C(=N\O)c2nn(-c3ccccc3Cl)nc21 | 97 | 1.1 | 7 | 5 | 103 | -3
CCC(=O)Nc1ccccc1C(=O)C(=O)Nc1ccccc1 | 103 | 1.3 | -3 | 2 | 106 | -7
COC(=O)CSc1ccc(S(=O)(=O)N2CCCCCC2)cc1[N+](=O)[O-] | 114 | 1.1 | -14 | 4 | 99 | -1
O=C(NCc1ccco1)c1cc(-c2cccs2)on1 | 106 | 5.2* | -4 | 35 | 130* | -32
O=C(NCCN1C(=O)C2C3C=CC(C3)C2C1=O)Nc1ccc(Br)cc1 (configuration not stated) | 111 | 2.2 | -3 | · | 141* | -46
COc1ccc(CNC(=O)C(c2ccncc2)N(C(=O)Cc2cccs2)c2ccccc2)cc1 (configuration not stated) | 104 | 1 | -5 | · | 106 | -7
COC(=O)c1sc(NC(=S)NC(=O)c2ccccc2F)nc1C | 108 | 1.3 | -7 | 78 | 129* | -32
O=C(COc1ccccc1C(=O)c1cnn(-c2ccccc2)c1)Nc1ccc2ccccc2c1 | 107 | 1.6 | -9 | 61 | 113 | -15
C[C@@H]1CN(Cc2nc(-c3ccc(Cl)cc3)no2)C[C@H](C)O1 | 89 | 1.2 | 15 | -3 | 105 | -7
CCn1c(=O)cc(SCC(=O)Nc2cccnc2)c2ccccc21 | 84 | 0.98 | 21 | 1 | 95 | 5
Nc1ccc(-c2nc3ccc(N)cc3o2)cc1 | 100 | 2.4 | 4 | 16 | 125 | -27
COc1ccccc1C(=O)NNC(=O)c1ccccc1F | 133 | 2.1 | -42 | 60 | 138* | -43
CC(NCc1cc(Br)ccc1OCC(=O)NCc1ccccc1)c1ccccc1 (configuration not stated) | 100 | 1.2 | 8 | -1 | 102 | -2
C(=N\Nc1ccccn1)/c1ccc(N2CCOCC2)cc1 | 84 | 4.5* | 23 | 115 | 121 | -24
O=[N+]([O-])c1ccccc1CSc1nc2ccccc2o1 | 115 | 2.4 | -21 | 65 | 140* | -43
COc1ccc(NC(=O)C2CC(=O)N=C(N)S2)cc1 (configuration not stated) | 101 | 0.87 | 3 | -5 | 102 | -5
Cc1c(C(=O)OC2CCCC2)[nH]c2c1C(=O)CC(c1ccco1)C2 (configuration not stated) | 120 | 4.3* | -25 | -94 | 97 | 0
O=C(/C=C/NNC(=O)c1ccc(Cl)cc1)c1ccccc1 | 105 | 0.91 | -2 | 1 | 133* | -36
CCC(=O)Nc1cnc(NC(=O)c2cccc(F)c2)cc1C | 97 | 2.8 | 3 | 81 | 142* | -46
O=C(Nc1cnc2ccccn2c1=O)c1ccc(Cl)cc1Cl | 43 | 1.7 | 70* | 153* | 63 | 41*

High-throughput results as filed in PubChem.
